Legend:
[1] = Partition coefficient (logP); type: physicochemical; conditions: octanol/water
Summary of the method: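 Each ⁶⁴Cu complex was partitioned between octanol and water, shaken 1 h at room temperature, and 100 μL from each phase was counted. Log P is the log of the octanol/water count ratio, averaged over five samples.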

Rattus norvegicus [2] = species on record: Rattus norvegicus; test: Distribution in rat kidney 24 hr postinjection; type: ADME, organism-based; conditions: in vivo
Summary of the method: (§1)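 ⁶⁴Cu-labeled complexes, at NCA and CA levels, were diluted in saline and injected into mature female Sprague–Dawley rats (180–200 g; n = 4). Each rat received up to 0.2 mL carrying 22 μCi. Rats were sacrificed at set times after injection, including 24 h. Organs were excised, weighed and counted against a weighed, counted standard. Values are %ID/g and %ID/organ ± sd.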

Rattus norvegicus [3] = species on record: Rattus norvegicus; test: Distribution in rat liver after 24 hr postinjection; type: ADME, organism-based; conditions: in vivo; summary of the method: as §1
Rattus norvegicus [4] = species on record: Rattus norvegicus; test: Distribution in rat blood after 24 hr postinjection; type: ADME, organism-based; conditions: in vivo; summary of the method: as §1

| Compound | logP [1] | Biodistribution (Rattus norvegicus [2]) | Biodistribution (Rattus norvegicus [3]) | Biodistribution (Rattus norvegicus [4]) |
| --- | --- | --- | --- | --- |
| CCN(CC)C(=O)CN1CCCN2CCN(CCCN(CC(=O)N(CC)CC)CC2)CC1 | -1.95 |  |  |  |
| Cu-1,4,8,11tetraaza-Cyclotetradecane-2,10-dione |  | 0.097 | 0.7 | 0.23 |
| Cu-(4,8,11-Tris-carboxymethyl-1,4,8,11tetraaza-cyclotetradec-1-yl)-acetic acid |  | 0.21 | 0.49 | 0.21 |
| C1CNCCN2CCCNCCN(C1)CC2 | -2.11 |  |  |  |
| NC(=O)CCN1CCCN2CCN(CCC(N)=O)CCCN(CC1)CC2 | -2.3 |  |  |  |

From ChEMBL document CHEMBL1135747, “Radiolabeling and in vivo behavior of copper-64-labeled cross-bridged cyclam ligands” (J Med Chem, 2002)
